Screening data as filed in PubChem BioAssay.
Only some compounds are listed: those with a hit (about 2.4% of all), similar ones and a draw of the others.
Rin1 Abl inh: human Rin1-Abl interaction inhibition; inhibition, % at 7.35 µM; TR-FRET Rin1/Abl binding, biochemical; actives 0.4% (n = 360,000); in the data active = inhibition above about 5%, passing the limit was not always enough
Neddylation inh: inhibitors of human cullin neddylation. inhibition, % at 25 µM. TR-FRET cullin neddylation, biochemical. P61081+Q13564. actives 0.58% (n = 360,000); in the data active = inhibition above about 36%
Rpn11 inh: inhibitors of human proteasome Rpn11; actives 0.59% (n = 360,000); O00487; human 26S proteasome, Ub4-pepOG fluorescence polarization; 20S core pre-blocked with epoxomicin; inhibition, % at 20 µM;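 active = inhibition at 20 µM, scaled to each plate's controls, above about 33%, limit read from the data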
CSN inh: inhibitors of human CSN-mediated cullin deneddylation. actives 0.38% (n = 360,000). Purified CSN, SCF-Nedd8-OG deneddylation, fluorescence polarization. Q92905. inhibition, % at 12.5 µM. AID 651999;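 active = pattern-corrected inhibition above about 35%, with an unprinted fluorescence ratio check between 0.5 and 1.5, limit read from the data, passing the limit was not always enough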
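Material: human Csn5 produced in HEK293T cells; Input: enzyme 0.24 nM; Reagent: SCFSkp2-Nedd8OG substrate at 10 nM final; Dosing: 12.5 µM compound; Incubation: 90 min reaction at room temperature; Detection: fluorescence polarization of the substrate; Evaluation: % inhibition of substrate cleavage by Csn5; Control set: substrate-only high control, full reaction low control.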
TPT1 inh: C. albicans TPT1 enzyme inhibition | recombinant caTPT1, FP RNA substrate dephosphorylation | inhibition, % at 5 µM | actives 0.81% (n = 300,000) | AID 1962;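 active = inhibition above the mean of all tested compounds plus 3 SD, set per screening campaign, cut at about 24% in these data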
HNF4A DNA FP: change in binding of human HNF4 alpha to DNA; P41235; HNF4a-FITC DNA binding, fluorescence polarization, 1 h; activity change, % at 10 µM; actives 0.3% (n = 360,000); in the data active = activity change above about 30%, passing the limit was not always enough
Target sequence (P41235 whole entry, looked up): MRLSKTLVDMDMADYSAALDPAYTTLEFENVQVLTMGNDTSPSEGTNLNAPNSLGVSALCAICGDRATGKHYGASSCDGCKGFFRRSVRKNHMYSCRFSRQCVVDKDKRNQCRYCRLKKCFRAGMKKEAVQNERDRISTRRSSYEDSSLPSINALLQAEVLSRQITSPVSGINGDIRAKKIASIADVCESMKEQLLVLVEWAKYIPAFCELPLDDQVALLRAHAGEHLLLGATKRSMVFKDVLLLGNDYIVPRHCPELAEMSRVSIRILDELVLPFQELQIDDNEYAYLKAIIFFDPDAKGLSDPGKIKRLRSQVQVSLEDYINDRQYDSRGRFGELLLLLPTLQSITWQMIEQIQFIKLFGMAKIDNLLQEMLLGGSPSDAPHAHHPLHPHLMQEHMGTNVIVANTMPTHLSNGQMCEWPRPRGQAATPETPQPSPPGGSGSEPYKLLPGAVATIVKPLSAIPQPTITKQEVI
Rpn11 confirm: confirmation of human proteasome Rpn11 inhibitors; purified human 26S proteasome, Ub4-pepOG fluorescence polarization; proteasome pretreated with epoxomicin; actives 29% (n = 1,900); inhibition, % at 20 µM; shares compounds with Rpn11 inh
MMP-2 counter: counter-screen for RPN11 inhibitors: inhibition of human MMP-2; shares compounds with Rpn11 inh; recombinant MMP-2, FRET peptide cleavage fluorescence; inhibition, % at 20 µM; actives 4% (n = 1,900); AID 602330;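 also: human MMP-2 activated beforehand with APMA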
Thrombin FP: blocks bovine thrombin, flagging nonselective RPN11 hits; bovine thrombin cleavage of Ub4-pepOG, fluorescence polarization; inhibition, % at 20 µM; shares compounds with Rpn11 inh; actives 13% (n = 1,900);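 active = mean inhibition at least 40% at 20 µM, or signal 3 deviations below plate average, so some actives read negative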
Numbers stand for hits; i = inactive; nt = not tested or not shown; + = active, no number. Rule as the data show it, unless noted: active = inhibition above about 40%; inactive = the rest.

SMILES	Rin1 Abl inh	Neddylation inh	Rpn11 inh	CSN inh	TPT1 inh	HNF4A DNA FP	Rpn11 confirm	MMP-2 counter	Thrombin FP
O=C(Nc1ccc(Oc2ncnc3cc(Cl)ccc23)nc1)c1cccs1	i	i	50	i	i	i	i	i	i
N#CCSc1nc2cc(C(=O)N3CCC(C(N)=O)CC3)ccc2c2nc3ccccc3n12	i	i	34	i	i	i	i	i	i
CC1(C)CC2CC(C)(CN2C(=O)c2cc(-c3ccccc3O)on2)C1 (configuration not stated)	i	i	i	i	i	i	nt	nt	nt
CCOC1=C/C(=C/c2c(N)n3oc(C)cc3nc2=O)C=CC1=O	nt	nt	nt	nt	i	nt	nt	nt	nt
Cc1cccc(N(CC(=O)NCCSCc2ccco2)S(=O)(=O)c2ccccc2)c1	i	i	i	i	i	i	nt	nt	nt
CC(C)(C)c1nnc(SCC(=O)c2ccccc2)n(N)c1=O	i	i	i	i	i	i	nt	nt	nt
CCc1ccccc1OCC(=O)Nc1ccc(N2CCCC2)cc1C	i	i	88	i	nt	52	43	i	i
Cc1ccc(C2C=NN(c3ccccc3)C2=O)cc1 (configuration not stated)	i	i	i	i	i	i	nt	nt	nt
CN(C)C(=O)c1nc2ccc(Cl)cn2c1CNCc1ccccc1OC(F)(F)F	i	i	i	i	i	i	nt	nt	nt
O=C(NCc1ccco1)C1CCCCN1S(=O)(=O)c1ccc(F)cc1 (configuration not stated)	i	i	+	i	i	i	i	i	i
CCOC(=O)c1c(C)[nH]c(C(=O)N2CCN(C(=O)OCC)CC2)c1C	i	i	i	i	i	i	nt	nt	nt
CC1CCN(S(=O)(=O)c2ccc3c(c2)C(Cl)(Cl)C(=O)N3)CC1	i	i	i	i	nt	i	nt	nt	nt
Cc1cc2oc(=O)cc(CN3CCCCC3)c2cc1C	i	i	i	i	i	i	nt	nt	nt
COc1ccc(OCC(O)CN2CCN(c3ccc(Cl)cc3)CC2)cc1 (configuration not stated)	i	i	i	i	i	i	nt	nt	nt
CCCCCCN(C(=O)CCCN1C(=O)NC(c2ccc([N+](=O)[O-])cc2)C(C(=O)OCc2ccccc2)=C1C)C(C)C(=O)NCCCC (configuration not stated)	i	i	i	i	nt	i	nt	nt	nt
Nc1ccc(-c2nc3ccccc3o2)cc1	i	nt	40.8	i	i	i	i	i	i
CCC1CCCCN1c1ccc([N+](=O)[O-])cc1/C=N/NC(=O)Cn1c2ccccc2c(=O)c2ccccc21 (configuration not stated)	i	i	35.5	i	i	i	i	i	i
COc1ccc(N2C(=O)c3ccc(NC(C)=O)cc3C2=O)cc1	i	i	40.7	i	i	i	i	i	i
CCC(OC(=O)c1ccco1)C(=O)NCc1ccco1 (configuration not stated)	i	i	128.5	i	i	i	i	i	i
O=C(C[C@@H]1C/C=C\C[C@H](Cc2ccc(F)cc2)C(=O)OC[C@H]2CCCN2C1=O)NCCO	i	i	i	i	nt	i	nt	nt	nt
CCCCC(=O)Nc1ccc(C(N)=O)cc1	i	i	i	i	i	i	nt	nt	nt
Nc1cc2c(cc1O)CCCC2	i	i	i	i	i	i	nt	nt	nt
O=C(N/N=C/c1ccccc1C(F)(F)F)c1ccc2nc[nH]c2c1	i	i	i	i	i	i	nt	nt	nt
Cn1c(CNC(=O)c2ccccc2)nnc1SCC(=O)Nc1nccs1	i	i	i	i	i	i	nt	nt	nt
Cc1cccc(-n2c(C)cc(/C=C3/C(=N)N4C(c5ccccc5)=CSC4=NC3=O)c2C)c1	i	nt	57	i	i	i	i	i	i
SMILES	Rin1 Abl inh	Neddylation inh	Rpn11 inh	CSN inh	TPT1 inh	HNF4A DNA FP	Rpn11 confirm	MMP-2 counter	Thrombin FP
C#CCOCCOCCOCCNc1nc(N2CCN(C(=O)CCCCCCCCCCNC(=O)[C@H]([C@@H](C)CC)n3cc(CCCCN=C(N)N)nn3)CC2)nc(N2CCN(C(=O)CCCCCCCCCCNC(=O)[C@@H]([C@H](C)O)n3cc(C)nn3)CC2)n1	14.1	i	71.3	96.9	i	i	i	i	i
COc1cccc(CN2c3ccc(Br)cc3C(=O)CS2(=O)=O)c1	i	i	94	i	nt	i	i	i	i
Cc1cccc(NC(=S)N/N=C/c2ccc([N+](=O)[O-])s2)c1	i	i	38.6	i	i	i	i	i	i
NC(=O)CC(NC(=O)c1ccc(Br)cc1)c1ccc(NC2CCCCCC2)c([N+](=O)[O-])c1 (configuration not stated)	i	i	43	i	i	i	40	i	i
COc1ccc(-c2cc(-c3ccc(C)cc3)nc(SCc3nnc(-c4ccccc4)o3)c2C#N)cc1OC	i	i	122.4	i	i	i	i	i	i
CC(=O)c1cccc(NC(=O)c2cccc3c(-c4cccc(C(N)=O)c4)coc23)c1	i	i	+	i	nt	i	i	i	56.8
N#Cc1c(-c2ccccc2)cc(-c2ccccc2)[nH]c1=O	i	i	i	i	i	i	nt	nt	nt
N#CC1=C(N)Oc2cc(O)c(Cl)cc2C1c1cccnc1 (configuration not stated)	i	i	56.9	i	nt	i	i	i	i
Cc1ccc2sc(NNC(=O)c3cc(=O)c4ccccc4o3)nc2c1C	i	i	48	i	i	i	i	i	i
CCOC(=O)C1CCN(C(=O)CCc2nc3sc4c(c3c(=O)[nH]2)CCCC4)CC1	i	i	41	i	i	i	67	i	46
O=C(CCCn1c(=S)[nH]c2ccccc2c1=O)N1CCN(c2cccc(Cl)c2)CC1	i	i	96.2	i	i	i	64.3	64.7	i
CCn1c2ccccc2c2cc(/C=N/NC(=O)c3cccc(C)c3)ccc21	i	nt	147.3	45.3	i	i	i	i	i
Cc1ccc(NC(=O)CSc2nc3[nH]ncc3c(=O)[nH]2)cc1Cl	i	i	51	i	i	i	i	i	i
Cc1nc(N2CCCCC2)nc(N2CCCCC2)c1C=O	i	i	58	i	i	i	i	i	i
O=C(O)c1ccc(N=Cc2c(O)ccc3ccccc23)cc1	i	i	i	i	i	i	nt	nt	nt
O=C1N/C(=C/c2cccn2-c2ccc(F)cc2)C(=O)N1Cc1ccccc1F	i	i	i	i	i	i	nt	nt	nt
CC(=O)n1nc2nc(C)cc(C)c2c1N	i	i	i	i	i	i	nt	nt	nt
